# In ChEMBL document CHEMBL1123005, “1-Azacycloalkyl-1,4-benzodiazepin-2-ones with antianxiety-antidepressant actions” (J Med Chem, 1985):
# Active and inactive are the calls of the source. The rule behind the calls is not given here.
# Key:
# Mus musculus [1] = assay: Effective dose against tetrabenazine induced ptosis in mice administered subcutaneously; format: functional; details: sc
# Method in brief: (§1)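 Male DS mice, 20-27 g, groups of five. Compound given po or sc in saline or gum arabic at 0.1 mL/10 g. Tetrabenazine 50 mg/kg sc given 1, 4 or 24 h later. Ptosis scored 1-4 at 1 h after TBZ, with ridit transformation. Dose for 50% prevention by regression.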
# Mus musculus [2] = assay: Effective dose against pentylenetetrazole intoxicity in mice administered through subcutaneous route; NE = no effect at 10 mg/kg; format: functional, organism-based; design: dose 10 mg/kg
# [3] = biological target: GABA-A receptor; anion channel (Rattus norvegicus) (UniProt O09028+P15431+P18506+P18508+P19969+P20236+P23574+P23576+P28471+P28473+P30191+P62813+P63079+P63138+Q91ZM7+Q9ES14); assay: Binding constant was determined by displacing potential to [3H]-diazepam binding in cerebral cortex homogenates of rat; format: tissue-based
# Method in brief: (§2)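 Wistar rat cerebral cortex homogenate incubated with compound and 2 nM [3H]diazepam at 0 °C for 60 min. Bound label trapped on glass filters and counted by scintillation. Ki = IC50/(1 + L/Kd).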
# Mus musculus [4] = assay: Effective dose against pentylenetetrazole intoxicity in mice administered through subcutaneous route; NE= no effect at 10 mg/kg; format: functional, organism-based; design: dose 10 mg/kg
# Mus musculus [5] = assay: Effective dose against pentylenetetrazole intoxicity in mice administered orally; NE= no effect at 50 mg/kg; format: functional, organism-based; design: dose 50 mg/kg
# Mus musculus [6] = assay: Percent inhibition against tetrabenazine induced ptosis in mice administered subcutaneously at 50 mg/kg; format: functional; details: sc, route subcutaneous; method in brief: as §1
# Mus musculus [7] = assay: Effective dose against pentylenetetrazole intoxicity in mice administered through subcutaneous route; format: functional; details: sc
# Mus musculus [8] = assay: Effective dose against pentylenetetrazole intoxicity in mice administered orally; format: functional
# Mus musculus [9] = assay: Effective dose against tetrabenazine induced ptosis in mice administered subcutaneously; NE= no effect at 50 mg/kg; format: functional, organism-based; design: dose 50 mg/kg; method in brief: as §1
# Mus musculus [10] = assay: Effective dose against pentylenetetrazole intoxicity in mice administered through subcutaneous route;NE = no effect at 20 mg/kg; format: functional, organism-based; design: dose 20 mg/kg
# Mus musculus [11] = assay: Effective dose against tetrabenazine induced ptosis in mice administered orally; format: functional; method in brief: as §1
# [12] = Acute toxicity was measured in mice after peroral administration; format: organism-based; details: mouse, in vivo, po
# Method in brief: (§3)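 Male DS mice, 20-26 g, given compound orally; mortality checked the day after treatment in groups of 10. LD50 by probit method, or by up-and-down method of Brownlee et al. (n = 5) where estimated.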
# Mus musculus [13] = assay: Percent inhibition against tetrabenazine induced ptosis in mice administered orally at 100 mg/kg; format: functional; details: route oral; method in brief: as §1
# Rattus norvegicus [14] = organism: Rattus norvegicus; assay: Inhibitory activity against uptake of [3H]norepinephrine into rat brain synaptosomes.; format: functional
# Method in brief: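 P2 synaptosomes from male Wistar rat cerebral cortex incubated with [3H]norepinephrine at 37 °C for 20 min, with compound at 5-6 concentrations. Stopped by Krebs-Henseleit dilution and glass-fibre filtration, then scintillation counting. IC50 taken as the concentration giving 50% uptake inhibition.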
# Mus musculus [15] = assay: Effective dose against pentylenetetrazole intoxicity in mice administered orally;NE = no effect at 50 mg/kg; format: functional, organism-based; design: dose 50 mg/kg
# Mus musculus [16] = assay: Percent inhibition against tetrabenazine induced ptosis in mice administered subcutaneously 50 mg/kg; format: functional; details: sc, route subcutaneous; method in brief: as §1
# Mus musculus [17] = assay: Effective dose against pentylenetetrazole intoxicity in mice administered orally; NE = no effect at 50 mg/kg; format: functional, organism-based; design: dose 50 mg/kg
# Mus musculus [18] = assay: Effective dose against pentylenetetrazole intoxicity in mice administered through subcutaneous route; NE = no effect at dose 10 mg/kg; format: functional, organism-based; design: dose 10 mg/kg
# Rattus norvegicus [19] = assay: Percent inhibition against anticonflict effect in rats when administered through oral route; at 32 mg/kg; format: functional
# Method in brief: (§4)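 Wistar rats in groups of 5-8, Geller-Seifter conflict procedure. Rats trained to lever-press for food on a variable-interval 60-s schedule. Oral dosing. A dose counted positive when shocks exceeded 12 or shock ratio exceeded 4 over four consecutive tone periods. ED50 with 95% limits by probit.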
# Mus musculus [20] = assay: Effective dose against pentylenetetrazole intoxicity in mice administered orally; NE = no effect at 200 mg/kg; format: functional, organism-based; design: dose 200 mg/kg
# [21] = Acute toxicity was measured in mice after peroral administration (805-1213); format: organism-based; details: mouse, in vivo, po; method in brief: as §3
# Rattus norvegicus [22] = assay: Percent inhibition was evaluated by their anticonflict effect in rats when administered through oral route at 32 mg/kg; format: functional; method in brief: as §4
# Rattus norvegicus [23] = assay: Effective dose against anticonflict effect in rats when administered through oral route; format: functional; method in brief: as §4
# Rattus norvegicus [24] = assay: Effective dose was evaluated by their anticonflict effect in rats when administered through oral route; format: functional; method in brief: as §4
# Rattus norvegicus [25] = organism: Rattus norvegicus; assay: Displacement of [3H]diazepam binding in rat cerebral cortex homogenates (Experiment 1); format: tissue-based; method in brief: as §2
# Rattus norvegicus [26] = organism: Rattus norvegicus; assay: Displacement of [3H]diazepam binding to rat cerebral cortex homogenates (Experiment 2); format: tissue-based; method in brief: as §2
# [27] = Mus musculus, po, read-out: ED50
Structure (SMILES),ED50 (Mus musculus [1]) [mg/kg],K2 [3] [µM],ED50 (Mus musculus [8]; [27]) [mg/kg],ED50 (Mus musculus [11]; [27]) [mg/kg],also measured
Cc1ccc2c(c1)C(c1ccccc1F)=NCC(=O)N2C1CCN(C)CC1,0.84,0.26,–,–,ED50 (Mus musculus [2]): inactive
CN1CCC(N2C(=O)CN=C(c3ccccc3F)c3ccc(F)cc32)CC1,0.94,0.44,–,–,ED50 (Mus musculus [4]): inactive; ED50 (Mus musculus [5]): inactive
CCOC(=O)N1CCC(N2C(=O)CN=C(c3ccccc3F)c3cc(Cl)ccc32)CC1,–,0.038,9.09,–,inhibition in vivo at 50 mg/kg (Mus musculus [6]): 67%; ED50 (Mus musculus [7]): 11.1 mg/kg
CN1CCC(N2C(=O)CN=C(c3ccccc3F)c3ccc(C(F)(F)F)cc32)CC1,–,17,–,–,ED50 (Mus musculus [9]): inactive; ED50 (Mus musculus [10]): inactive
CN1CCC(N2C(=O)C(O)N=C(c3ccccc3F)c3cc(Cl)ccc32)CC1 (stereo not given),–,0.074,2.41,9.79,–
CNC1=Nc2ccc(Cl)cc2C(c2ccccc2)=[N+]([O-])C1 [CHLORDIAZEPOXIDE],–,–,–,2.7,LD50 [12]: 877 mg/kg
CN1CCCC(N2C(=O)CN=C(c3ccccc3Cl)c3cc(Cl)ccc32)C1 (stereo not given),–,0.016,12,–,inhibition in vivo at 100 mg/kg (Mus musculus [13]): 21%
O=C1CN=C(c2ccccc2Cl)c2cc(F)ccc2N1C1CCNCC1,–,0.012,29.4,13.5,IC50 (Rattus norvegicus [14]): 877 nM
CN(C)CCCN1c2ccccc2CCc2ccccc21 [IMIPRAMINE],0.8,–,–,2.14,IC50 (Rattus norvegicus [14]): 85 nM
CN1CCC(N2C(=O)CN=C(c3ccccc3F)c3cc(Cl)c(Cl)cc32)CC1,–,0.8,–,–,ED50 (Mus musculus [15]): inactive; ED50 (Mus musculus [2]): inactive; inhibition in vivo at 50 mg/kg (Mus musculus [16]): 64%
O=C1CN=C(c2ccccc2F)c2ccccc2N1C1CCNCC1,0.07,0.15,–,–,ED50 (Mus musculus [17]): inactive; ED50 (Mus musculus [2]): inactive
O=C1C(O)N=C(c2ccccc2F)c2ccccc2N1C1CCNCC1 (stereo not given),0.23,0.36,–,–,ED50 (Mus musculus [18]): inactive
O=C1CN=C(c2ccccc2)c2ccccc2N1C1CCNCC1,0.06,1.3,–,0.26,IC50 (Rattus norvegicus [14]): 29 nM; inhibition in vivo at 32 mg/kg (Rattus norvegicus [19]): 20%; ED50 (Mus musculus [20]): inactive; ED50 (Mus musculus [2]): inactive; LD50 [12]: 1240 mg/kg
CN1CCC(N2C(=O)CN=C(c3ccccc3Cl)c3cc(F)ccc32)CC1,–,0.014,5.2,59.3,–
O=C1CN=C(c2ccccc2F)c2cc(F)ccc2N1C1CCNCC1,–,0.15,32.1,0.38,IC50 (Rattus norvegicus [14]): 79 nM; LD50 [21]: 939 mg/kg; ED50 (Mus musculus [8]): 27.55 mg/kg; inhibition in vivo at 32 mg/kg (Rattus norvegicus [22]): 50%
O=C1CN=C(c2ccccc2F)c2cc(Br)ccc2N1C1CCNCC1,–,0.033,2.7,5.37,IC50 (Rattus norvegicus [14]): 288 nM; ED50 (Rattus norvegicus [23]): 4.54 mg/kg
CC(=O)N1CCC(N2C(=O)CN=C(c3ccccc3)c3ccccc32)CC1,3.25,1.5,–,–,ED50 (Mus musculus [18]): inactive
O=C1C(O)N=C(c2ccccc2F)c2cc(Cl)ccc2N1C1CCNCC1 (stereo not given),–,0.14,12.5,6.51,ED50 (Rattus norvegicus [24]): 8.8 mg/kg
CN1CCC(N2C(=O)CN=C(c3ccccc3F)c3cc([N+](=O)[O-])ccc32)CC1,17.7,–,–,–,K2 (Rattus norvegicus [25]): 8.3 µM; K2 (Rattus norvegicus [26]): 24 µM; ED50 (Mus musculus [4]): inactive
CN1CCC(N2C(=O)CN=C(c3ccccc3)c3cc(Br)ccc32)CC1,–,0.415,21.4,2.88,ED50 (Rattus norvegicus [23]): 17.4 mg/kg
CN1CCC(N2C(=O)CN=C(c3ccccc3F)c3cc(Cl)ccc32)CC1,1.3,–,2.7,2.13,ED50 (Mus musculus [7]): 0.71 mg/kg; ED50 (Mus musculus [11]): 1.12 mg/kg; ED50 (Rattus norvegicus [24]): 3.67 mg/kg; ED50 (Mus musculus [8]): 5.28 mg/kg
